Compound activity from PubChem.
Rce1 inhib = yeast Rce1p protease inhibitors, primary screen, biochemical, fluorescence, cell-free homogeneous | CAAX prenyl protease 2 (Saccharomyces cerevisiae (strain ATCC 204508 / S288c)), Q03530 | yeast membranes, quenched prenylated peptide cleavage fluorescence | calls only | actives 0.27% (n = 290,000);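 active = fall in fluorescence gain of 50% or more versus controls, with final raw signal at or below 3038400; inconclusive = same 50% fall but final raw signal above 3038400; inactive = fall in fluorescence gain under 50%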;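 also: plate controls were neutral control wells for no effect and wells lacking membranes for full effect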
Target sequence (Q03530 whole entry, looked up): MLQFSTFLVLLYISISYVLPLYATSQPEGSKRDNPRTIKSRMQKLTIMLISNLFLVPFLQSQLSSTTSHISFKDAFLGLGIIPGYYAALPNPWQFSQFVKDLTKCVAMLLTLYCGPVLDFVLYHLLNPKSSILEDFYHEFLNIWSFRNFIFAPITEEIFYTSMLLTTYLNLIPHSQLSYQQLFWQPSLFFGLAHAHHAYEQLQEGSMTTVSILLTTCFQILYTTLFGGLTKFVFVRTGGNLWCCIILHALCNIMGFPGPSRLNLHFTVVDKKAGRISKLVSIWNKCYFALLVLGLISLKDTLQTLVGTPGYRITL
RanGTP-Impb inh = inhibitors of RanGTP-importin-beta interaction, primary screen, biochemical, FRET, CFP-Ran, YFP-importin-beta, homogeneous; Ran GTPase (GTP-bound) - importin-beta complex; cell-free CFP-Ran/YFP-importin-beta FRET ratio; inhibition, % (concentration not given with the values); actives 1.1% (n = 300,000);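 active = more than half of the replicate wells show a fall in the fluorescence ratio signal beyond about 16%, limit read from the data, passing the limit was not always enough; inconclusive = exactly half of the replicate wells pass the set limit; inactive = fewer than half of replicates pass the limit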;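 also: 0% = DMSO wells and 100% = Ran loaded with GDP instead of GTP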
Platelet DG rel = inhibitors of platelet dense granule secretion, primary screen, cell-based, MLPCN, human platelets. human platelet-rich plasma, SFLLRN dense granule ATP release, luminescence. inhibition, %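 (compounds screened at 7.5 µM in platelet-rich plasma)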. actives 0.22% (n = 300,000). AID 1663, 2009;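 active = mean replicate score, as percent of positive control, at or above 50; inconclusive = mean below 50 but at least one replicate at or above 50; inactive = mean and every replicate below 50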
Runt-SMMHC FRET = inhibitors of RUNX1 Runt–CBFb-SMMHC binding, primary screen, biochemical, FRET, Cerulean-Runt, Venus-CBFb-SMMHC, uHTS. inhibition, % at 20 µM. Runt-related transcription factor 1 (Homo sapiens) + Core-binding factor subunit beta …. actives 0.74% (n = 220,000). Cerulean-Runt/Venus-CBFb-SMMHC FRET ratio 530/480, 1 h;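 active = mean inhibition across duplicate retests at 20 µM reaching about 50%, limit read from the data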;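 also: 0% = DMSO wells and 100% = wells with excess untagged CBFb-SMMHC; inhibitors lower the FRET ratio by blocking Runt binding to CBFb-SMMHC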
Runt-CBFb FRET = inhibitors of RUNX1 Runt–CBFb binding, primary screen, biochemical, FRET, Cerulean-Runt, Venus-CBFb, uHTS | inhibition, % at 20 µM | actives 0.46% (n = 220,000) | Cerulean-Runt/Venus-CBFb FRET ratio 530/480, 1 h | Runt-related transcription factor 1 (Homo sapiens) + Core-binding factor subunit beta … | AID 1496, 2009;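 active = inhibition over about 50% at 20 µM in the single-dose screen, limit read from the data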;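 also: 0% = DMSO wells and 100% = excess unlabeled CBFb competitor control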
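Schedule: protein complex preformed 1 h, compound exposure 1 h, room temperature, dark; test system: Cerulean-labeled Runt domain protein; amount: 100 nM per protein; buffer or medium: Tris 50 mM pH 7.5, KCl, K2SO4, 0.01% BSA; read-out: loss of energy transfer signal; detection: FRET fluorescence; controls: 5 µM unlabeled CBFb as full-inhibition high control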
An asterisk follows results filed as active; i = inactive; ? = inconclusive; · = no result shown; + = active, no number. Most compounds without a hit are left out; they make up all but 1.8% or so of the library.

SMILES | Rce1 inhib | RanGTP-Impb inh | Platelet DG rel | Runt-SMMHC FRET | Runt-CBFb FRET
CCOc1ccc(NC(=O)c2ccccc2OCC(=O)c2ccccc2)cc1 | i | -1 | 6 | -2 | -2
O=C(Nc1nc(-c2ccccn2)cs1)c1ccc([N+](=O)[O-])o1 | + | 3 | -10 | 9 | 31
O=C(O)C1CCN(C(=O)COc2ccc3c(c2)oc(=O)c2ccccc23)CC1 | i | 0 | 0 | · | ·
Cn1c(=N)c(S(=O)(=O)c2ccccc2)cc2c(=O)n3ccccc3nc21 | · | · | · | 62* | 47
COc1ccc(C(C)(C)C)cc1NC(=O)Cn1cnnn1 | i | 2 | -2 | 0 | 1
C=C(C)CSc1cc(C)nc2c(-c3ccccc3)c(C)nn12 | + | 1 | -5 | 1 | -1
CN(C(=O)c1ccc(NC(=O)C2CC=CCC2C(=O)O)cc1)c1ccccc1 (stereo not given) | · | 25* | -1 | -2 | 2
Cc1ccc(S(=O)(=O)Nc2nc3ccccc3nc2Nc2cccc(S(=O)(=O)N3CCCC3)c2)cc1 | i | 30* | -19 | 90* | 36
O=C(Nc1cccc2ccccc12)c1ccc(OC(=S)N2CCOCC2)cc1 | + | 0 | 1 | -2 | -2
CCOc1ccc2ccccc2c1C1NC(=O)N(C)C(C)=C1C(=O)OCCOC (stereo not given) | i | 96* | 2 | · | ·
CCNS(=O)(=O)c1ccc(OC)c(C(=O)NC2CCCCC2)c1 | i | 0 | -7 | -2 | 0
CN1CCN(C(=O)C2=C[C@H](C3CC3)C[C@H](OCc3ccc(CO)cc3)O2)CC1 | i | 1 | 17 | · | ·
O=C(CN1C(=O)c2ccccc2C1=O)Nc1cccc([N+](=O)[O-])c1 | i | 21* | 2 | 6 | 0
Cn1c2ccccc2c(=O)c2cc(C#Cc3ccsc3)ccc21 | i | 73* | 18 | · | ·
CCCCNc1cc(Cl)nc(N)n1 | i | 40* | 8 | 8 | 5
NC(=O)c1cc2ccc(O)cc2oc1=NCc1ccccc1 | i | 181* | 12 | 83* | 5
CCCCn1c(CCNC(=O)c2cccs2)nc2ccccc21 | i | ? | 5 | -5 | 1
CCc1ccc(/C=C2\Oc3cc(OC(=O)N4CCOCC4)ccc3C2=O)cc1 | i | 2 | 22 | 11 | 0
CCOC(=O)C1CCCN(C(=O)Nc2c(-c3ccccc3)noc2C)C1 (stereo not given) | i | 3 | -7 | 1 | 1
Cc1ccc2c(c1)sc[n+]2Cc1ccccc1 | + | 0 | -10 | 68 | 40
COC(=O)Cc1[nH]nc2c1C(c1c[nH]c3ccccc13)C(C#N)=C(N)O2 (stereo not given) | i | 45* | -2 | 2 | 12
C#CC(CC)(CC)NC(=O)NC1CCCCC1 | i | -2 | 7 | -1 | -2
COc1ccc(-c2cc(C(=O)N3CCCC3)c3ccccc3n2)cc1 | i | 0 | 5 | · | ·
CCN1CCC2(CC1)C(C#N)=C(N)Oc1c2sc2nc(C)cc(C)c12 | i | 28* | 15 | 34 | 7
CC(=O)N1N=C(c2cccs2)CC1c1cccs1 (stereo not given) | i | 0 | 7 | 1 | 0
COC(=O)CCC(=O)c1ccc(OC)c(Cl)c1 | i | 1 | 3 | · | ·
CSc1nnc2c(n1)OC1(Nc3ccccc3-2)C(=O)Nc2ccccc21 (stereo not given) | i | -1 | -9 | -1 | -2
Cc1ccc(OCCCCNC(C)c2ccccc2)c(C)c1 (stereo not given) | i | -1 | 3 | · | ·
COCCn1c(C)cc2c(c1=O)C(c1ccco1)C(C#N)=C(N)O2 (stereo not given) | i | 8 | 8 | 117* | 112*
O=C1COc2ccc(S(=O)(=O)CCC(=O)N3CCN(c4cccc(C(F)(F)F)c4)CC3)cc2N1 | i | 6 | 1 | · | ·
